Assays:
Rattus norvegicus [1] = experiment: Mean uptake in blood 5 hr after intravenous injection of 3 microCi (111 kBq); type: functional
Procedure, shortened: (§1)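 Immature female Fischer rats (24 days old, 55-60 g) had free access to food and water. They were warmed under an infrared lamp, then given 200 μL HPLC-purified 125I-labeled steroid (3 μCi, 111 kBq) in saline with 9% ethanol and 1% Tween 80 via the lateral tail vein. Where stated, 60 μg unlabeled estradiol was co-injected. Rats were killed at 1, 2 or 5 h. Tissues were KCl-washed, blotted, weighed and gamma-counted against a reference of the injectate. Results are PDK (% dose × kg/g), mean and SD of three rats.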

Rattus norvegicus [2] = experiment: Mean uptake in brain 2 hr after intravenous injection of 3 microCi (111 kBq); type: functional; procedure, shortened: as §1
Rattus norvegicus [3] = experiment: Mean uptake in spleen 5 hr after intravenous injection of 3 microCi (111 kBq); type: functional; procedure, shortened: as §1
Rattus norvegicus [4] = experiment: In vivo deiodination in 1 hour after administration of compound; type: functional
Procedure, shortened: (§2)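 In immature female Fischer rats given 3 μCi (111 kBq) of 125I-steroid iv, deiodination was estimated from thyroid PDK at 1, 2 or 5 h, or at 2 h with 60 μg co-injected estradiol. Thyroid uptake after [125I]NaI injection at the same time interval was taken as 100%.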

Rattus norvegicus [5] = experiment: Mean uptake in lungs 1 hr after intravenous injection of 3 microCi (111 kBq) of the compound; type: functional; procedure, shortened: as §1
Rattus norvegicus [6] = experiment: Mean uptake in spleen 2 hr after intravenous injection of 3 uM Ci (111 kBq); type: functional; procedure, shortened: as §1
Rattus norvegicus [7] = experiment: Mean uptake in ovaries 5 hr after intravenous injection of 3 microCi (111 kBq); type: functional, Female gonad; procedure, shortened: as §1
Rattus norvegicus [8] = experiment: Mean uptake in lungs 5 hr after intravenous injection of 3 microCi (111 kBq); type: functional; procedure, shortened: as §1
Rattus norvegicus [9] = experiment: In vivo deiodination in 2 hour after administration of compound in presence of 60 microg of estradiol; type: functional; procedure, shortened: as §2
Rattus norvegicus [10] = experiment: Mean uptake in muscle 1 hr after intravenous injection of 3 microCi (111 kBq) of the compound; type: functional, Muscle tissue; procedure, shortened: as §1
Rattus norvegicus [11] = experiment: Mean uptake in thyroid 1 hr after intravenous injection of 3 microCi (111 kBq) of the compound; type: functional, Thyroid gland; procedure, shortened: as §1
Rattus norvegicus [12] = experiment: Mean uptake in adrenals 5 hr after intravenous injection of 3 microCi (111 kBq); type: functional, Adrenal gland; procedure, shortened: as §1
Rattus norvegicus [13] = experiment: Mean uptake in blood 1 hr after intravenous injection of 3 microCi (111 kBq) of the compound; type: functional; procedure, shortened: as §1
Rattus norvegicus [14] = experiment: Mean uptake in muscle 2 hr after intravenous injection of 3 microCi (111 kBq); type: functional, Muscle tissue; procedure, shortened: as §1
Rattus norvegicus [15] = experiment: Mean uptake in uterus 2 hr after intravenous injection of 3 microCi (111 kBq); type: functional
Procedure, shortened: (§3)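 Immature female Fischer rats (24 days old, 55-60 g), food and water free. 3 μCi (111 kBq) HPLC-purified 125I-labeled steroid given iv via lateral tail vein in 200 μL saline containing 9% ethanol and 1% Tween 80; receptor-saturation group co-injected with 60 μg unlabeled estradiol. Sacrificed at set times; uterus washed with 0.154 M KCl, blotted, weighed, gamma counted against injected reference; expressed as PDK (% dose × kg/g), mean of three rats.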

Rattus norvegicus [16] = experiment: Mean uptake in adrenals 2 hr after intravenous injection of 3 microCi (111 kBq); type: functional, Adrenal gland; procedure, shortened: as §1
Rattus norvegicus [17] = experiment: Mean uptake in kidneys 1 hr after intravenous injection of 3 microCi (111 kBq) of the compound; type: functional; procedure, shortened: as §1
Rattus norvegicus [18] = experiment: Mean uptake in thyroid 2 hr after intravenous injection of 3 microCi (111 kBq) in presence of 60 ug coinjected estradiol; type: functional, Thyroid gland; procedure, shortened: as §1
Rattus norvegicus [19] = experiment: Mean uptake in blood 2 hr after intravenous injection of 3 microCi (111 kBq) in presence of 60 ug coinjected estradiol; type: functional; procedure, shortened: as §1
Rattus norvegicus [20] = experiment: Mean uptake in liver 2 hr after intravenous injection of 3 microCi (111 kBq); type: functional; procedure, shortened: as §1
Rattus norvegicus [21] = experiment: In vivo deiodination in 2 hour after administration of compound; type: functional; procedure, shortened: as §2
Rattus norvegicus [22] = experiment: Mean uptake in adrenals 1 hr after intravenous injection of 3 microCi (111 kBq) of the compound; type: functional, Adrenal gland; procedure, shortened: as §1
Rattus norvegicus [23] = experiment: Mean uptake in kidneys 2 hr after intravenous injection of 3 microCi (111 kBq); type: functional; procedure, shortened: as §1
Rattus norvegicus [24] = experiment: Mean uptake in spleen 2 hr after intravenous injection of 3 uM Ci (111 kBq) in presence of 60 ug coinjected estradiol; type: functional; procedure, shortened: as §1
Rattus norvegicus [25] = experiment: Mean uptake in lungs 2 hr after intravenous injection of 3 microCi (111 kBq); type: functional; procedure, shortened: as §1
Rattus norvegicus [26] = species on record: Rattus norvegicus; experiment: Effect of Co-injection with estradiol on the uterus to blood ratio (Co-injected with 60 microg of estradiol (E2)); type: functional
Procedure, shortened: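 Immature female Fischer rats (24 days, 55-60 g) received 3 μCi (111 kBq) 125I-labelled steroid iv via the lateral tail vein, in 200 μL 9% ethanol-saline with 1% Tween 80, co-injected with 60 μg unlabelled estradiol. Killed at 2 h. Uterus and blood were KCl-washed and gamma-counted as PDK. Ratio is the mean of three rats; % change is versus tracer-only animals.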

Rattus norvegicus [27] = experiment: In vivo deiodination in 5 hr after administration of compound; type: functional; procedure, shortened: as §2
Rattus norvegicus [28] = experiment: Mean uptake in liver 1 hr after intravenous injection of 3 microCi (111 kBq) of the compound; type: functional; procedure, shortened: as §1
Rattus norvegicus [29] = experiment: Mean uptake in uterus 5 hr after intravenous injection of 3 microCi (111 kBq); type: functional; procedure, shortened: as §3
Rattus norvegicus [30] = experiment: Mean uptake in uterus 1 hr after intravenous injection of 3 microCi (111 kBq) of the compound; type: functional; procedure, shortened: as §1
Rattus norvegicus [31] = experiment: Mean uptake in liver 2 hr after intravenous injection of 3 microCi (111 kBq) in presence of 60 ug coinjected estradiol; type: functional; procedure, shortened: as §1
Rattus norvegicus [32] = experiment: Mean uptake in brain 1 hr after intravenous injection of 3 microCi (111 kBq) of the compound; type: functional; procedure, shortened: as §1
Rattus norvegicus [33] = experiment: Mean uptake in uterus 2 hr after intravenous injection of 3 uM Ci (111 kBq) in presence of 60 ug coinjected estradiol; type: functional; procedure, shortened: as §3
Rattus norvegicus [34] = experiment: Mean uptake in kidneys 5 hr after intravenous injection of 3 microCi (111 kBq); type: functional; procedure, shortened: as §1
Rattus norvegicus [35] = experiment: Mean uptake in thyroid 2 hr after intravenous injection of 3 microCi (111 kBq); type: functional, Thyroid gland; procedure, shortened: as §1
Rattus norvegicus [36] = experiment: Mean uptake in ovaries 2 hr after intravenous injection of 3 microCi (111 kBq); type: functional, Female gonad; procedure, shortened: as §1
Rattus norvegicus [37] = experiment: Mean uptake in ovaries 1 hr after intravenous injection of 3 microCi (111 kBq) of the compound; type: functional, Female gonad; procedure, shortened: as §1
Rattus norvegicus [38] = experiment: Mean uptake in kidneys 2 hr after intravenous injection of 3 microCi (111 kBq) in presence of 60 ug coinjected estradiol; type: functional, Kidney; procedure, shortened: as §1
Rattus norvegicus [39] = experiment: Mean uptake in ovaries 2 hr after intravenous injection of 3 uM Ci (111 kBq) in presence of 60 ug coinjected estradiol; type: functional, Female gonad; procedure, shortened: as §1
Rattus norvegicus [40] = experiment: Mean uptake in liver 5 hr after intravenous injection of 3 microCi (111 kBq); type: functional; procedure, shortened: as §1
Rattus norvegicus [41] = experiment: Mean uptake in lungs 2 hr after intravenous injection of 3 microCi (111 kBq) in presence of 60 ug coinjected estradiol; type: functional; procedure, shortened: as §1
Rattus norvegicus [42] = experiment: Mean uptake in spleen 1 hr after intravenous injection of 3 microCi (111 kBq) of the compound; type: functional; procedure, shortened: as §1
Rattus norvegicus [43] = experiment: Mean uptake in blood 2 hr after intravenous injection of 3 microCi (111 kBq); type: functional; procedure, shortened: as §1
Rattus norvegicus [44] = experiment: Mean uptake in brain 2 hr after intravenous injection of 3 uM Ci (111 kBq) in presence of 60 ug coinjected estradiol; type: functional; procedure, shortened: as §1
Rattus norvegicus [45] = experiment: Mean uptake in muscles 5 hr after intravenous injection of 3 microCi (111 kBq); type: functional, Muscle tissue; procedure, shortened: as §1
Rattus norvegicus [46] = experiment: Mean uptake in adrenals 2 hr after intravenous injection of 3 microCi (111 kBq) in presence of 60 ug coinjected estradiol; type: functional, Adrenal gland; procedure, shortened: as §1

Molecule `C[C@]12CC[C@@H]3c4ccc(O)cc4CC[C@H]3[C@@H]1CC[C@@]2(O)/C=C\[125I]` has a PDK (Rattus norvegicus [1]) of 17, a PDK (Rattus norvegicus [2]) of 11 and a PDK (Rattus norvegicus [3]) of 9. For the same molecule, the Deiodination (Rattus norvegicus [4]) was 3.8%, the PDK (Rattus norvegicus [5]) was 44 and the PDK (Rattus norvegicus [6]) was 11. It also gave a PDK (Rattus norvegicus [7]) of 50, a PDK (Rattus norvegicus [8]) of 18 and a Deiodination (Rattus norvegicus [9]) of 3.7%. The PDK (Rattus norvegicus [10]) was 24, the PDK (Rattus norvegicus [11]) was 2547 and the PDK (Rattus norvegicus [12]) was 23. For the same molecule, the PDK (Rattus norvegicus [13]) was 16, the PDK (Rattus norvegicus [14]) was 10 and the PDK (Rattus norvegicus [15]) was 166. The PDK (Rattus norvegicus [16]) was 67, the PDK (Rattus norvegicus [17]) was 58 and the PDK (Rattus norvegicus [18]) was 4975. It also gave a PDK (Rattus norvegicus [19]) of 14, a PDK (Rattus norvegicus [20]) of 84 and a Deiodination (Rattus norvegicus [21]) of 2.8%. For the same molecule, the PDK (Rattus norvegicus [22]) was 154, the PDK (Rattus norvegicus [23]) was 32 and the PDK (Rattus norvegicus [24]) was 10. The PDK (Rattus norvegicus [25]) was 25, the Change (Rattus norvegicus [26]) was -78% and the “Uterus to blood ratio” value (Rattus norvegicus [26]) was 3. It also gave a Deiodination (Rattus norvegicus [27]) of 17%, a PDK (Rattus norvegicus [28]) of 148 and a PDK (Rattus norvegicus [29]) of 106. For the same molecule, the PDK (Rattus norvegicus [30]) was 228, the PDK (Rattus norvegicus [31]) was 83 and the PDK (Rattus norvegicus [32]) was 34. It also gave a PDK (Rattus norvegicus [33]) of 41, a PDK (Rattus norvegicus [34]) of 20 and a PDK (Rattus norvegicus [35]) of 3718. The PDK (Rattus norvegicus [36]) was 85, the PDK (Rattus norvegicus [37]) was 116 and the PDK (Rattus norvegicus [38]) was 29. The PDK (Rattus norvegicus [39]) was 36, the PDK (Rattus norvegicus [40]) was 57 and the PDK (Rattus norvegicus [41]) was 26. The PDK (Rattus norvegicus [42]) was 19, the PDK (Rattus norvegicus [43]) was 12 and the PDK (Rattus norvegicus [44]) was 14. For the same molecule, the PDK (Rattus norvegicus [45]) was 5 and the PDK (Rattus norvegicus [46]) was 77.

From ChEMBL document CHEMBL1123977, “Synthesis, receptor binding, and tissue distribution of (17 alpha,20E)- and (17 alpha,20Z)-21-[125I]iodo-19-norpregna-1,3,5(10), 20-tetraene-3,17-diol ” (1988)
